B2AR ag = agonists of human beta-2 adrenergic receptor inducing internalization; Am2.2-beta2AR cells, FAP receptor internalization, flow cytometry; response, % (no concentration beside the values); 340,000 compounds, 0.43% hits; AID 504454;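 active means response above a set limit, near 3 SD of response in nonfluorescent compounds, cut at about 42% in these data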
Target sequence (P07550 whole entry, looked up): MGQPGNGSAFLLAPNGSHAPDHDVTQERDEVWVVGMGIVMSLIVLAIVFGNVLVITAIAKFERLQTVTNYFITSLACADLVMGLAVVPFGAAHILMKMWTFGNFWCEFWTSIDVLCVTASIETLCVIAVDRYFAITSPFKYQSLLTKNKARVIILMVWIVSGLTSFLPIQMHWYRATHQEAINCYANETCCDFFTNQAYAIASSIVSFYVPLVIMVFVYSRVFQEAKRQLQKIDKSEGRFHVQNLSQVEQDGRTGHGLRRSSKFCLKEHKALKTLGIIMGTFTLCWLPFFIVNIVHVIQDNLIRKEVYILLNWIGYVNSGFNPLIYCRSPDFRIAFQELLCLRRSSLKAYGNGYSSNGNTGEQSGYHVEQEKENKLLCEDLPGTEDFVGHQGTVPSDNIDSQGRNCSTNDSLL
T cell modulator = T cell immune modulation candidate | 330,000 compounds, 0.068% hits | AID 2052 | 2C CD8+ T cell-vesicle binding, flow cytometry; active compounds read low | response (vesicle binding), % at 7 µM;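 active means response, share of CD8 T cells binding vesicles, and their 90th percentile fluorescence all below set limits, cut at about 80% in these data, passing the limit was not always enough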;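 further: values below 100% mean blocked vesicle binding to the CD8+ T cells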
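Read-out – percent CD8+ FL2 mean versus row control · System – murine 2C transgenic CD8+ T lymphocytes · Times – 1.5 h cell–vesicle binding at 37 °C, then 20 min icy labelling · Control set – naked vesicles low, QL9 vesicles with vehicle high · Detection – cytometric PE anti-B7-1 and Alexa647 anti-CD8 signals after 1% paraformaldehyde fixation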
V-ATPase pH = yeast V-ATPase proton transport regulation by pHLuorin; response, % at 10 µM; 350,000 compounds, 0.37% hits; S. cerevisiae, pHLuorin cytosolic pH fluorescence; in the data active means response mostly above about 7.3%, no sharp cut-off; inactive means mostly below about 5.4%; further: actives read high
MPTP block = permeability transition pore inhibition | isolated mouse mitochondria, Ca2+ swelling absorbance, 30 min | inhibition, % at 10 µM | 360,000 compounds, 1.4% hits | AID 602449;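 active means inhibition of 50% or more, scaled per plate between neutral and stimulator controls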;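 further: 0% = DMSO wells given calcium and 100% = 1 mM EGTA wells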
Exocytosis inh = blocks lytic granule exocytosis; TALL-104 LAMP-1 surface exposure, flow cytometry; cells stimulated with thapsigargin and PMA; 360,000 compounds, 0.66% hits; inhibition, % at 10 µM; AID 651702;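 active means inhibition above about 55%, limit read from the data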
rCAG RNA binder = r(CAG) repeat RNA binding. TO-PRO-1 dye displacement fluorescence. inhibition, % at 3 µM. 370,000 compounds, 1.3% hits. AID 651821;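 active means inhibition above the plate cutoff, the mean of all test compounds on that plate plus 3 SD, cut at about 35% in these data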;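 further: 0% = DMSO alone and 100% = 100 µM mitoxantrone as full dye displacement; higher means more dye released from RNA so lower well fluorescence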
MPTP counter = Rhodamine 123 counter-screen of mitochondrial pore hits; shares compounds with MPTP block; isolated mitochondria, membrane potential, Rhodamine 123 fluorescence; inhibition, % at 10 µM; 5,000 compounds, 78% hits; AID 624504; in the data active means inhibition above about 22%;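 further: 0% = DMSO vehicle and 100% = positive control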
MPTP abs DR = MPTP inhibition, dose response swelling confirmation. 780 compounds, 58% hits. shares compounds with MPTP block. IC50, µM. isolated mitochondria swelling, absorbance; in the data active means IC50 below about 20 µM
MPTP counter DR = counter-screen for mitochondrial permeability transition pore inhibitors, dose response; shares compounds with MPTP block; isolated mitochondria counterscreen, fluorescence read-out; IC50, µM; 780 compounds, 49% hits; AID 651564; in the data active means IC50 below about 80 µM
An asterisk follows results filed as active; i = inactive; ? = inconclusive; · = no result given. Hits are enriched below; roughly 3.8% of the tested compounds scored in any of these assays.

SMILES	B2AR ag	T cell modulator	V-ATPase pH	MPTP block	Exocytosis inh	rCAG RNA binder	MPTP counter	others
CCCC(=O)c1ccc(N2CCN(C(=O)c3ccccc3Br)CC2)c(F)c1	3	230	4	80*	4	-5	66*
COc1ccc(C(=O)NCC2CCN(C(=O)C(=O)c3cc4ccccc4o3)CC2)cc1	·	·	·	·	·	5	·
COc1ccc(OC)c(CCNC(=O)Cn2ccc3cc(S(=O)(=O)N4CCCC4)ccc32)c1	0	229	-2	0	1	0	·
O=C(N=C1N(CC2CC2)CC2(C=C3CCCCC3n3c(=O)n(-c4ccccc4)c(=O)n32)N1C(=O)OCc1ccccc1)c1ccccc1 (configuration not stated)	·	·	·	·	·	10	·
COC(=O)C1CN(Cc2cn(Cc3ccc(C)cc3)nn2)CCS(=O)(=O)N1Cc1ccc(C)cc1 (configuration not stated)	·	·	·	·	·	2	·
CCOC(=O)c1sc(N(Cc2ccccc2)C(=O)CCl)nc1C	18	665	0	-1	-10	-8	·
Cc1ccc(-n2c(SCC(=O)c3ccc(F)cc3)nnc2-c2cccnc2)cc1	·	·	·	·	·	2	·
CN(c1ccccc1)S(=O)(=O)c1cccc(NC(=O)Nc2ccc(Cl)cc2C#N)c1	-25	780	1	71*	1	4	86*
Clc1ccc2c(N/N=C/c3ccccc3Br)ccnc2c1	42*	0	-4	57*	92*	7	99*
O=[N+]([O-])c1ccc(/C=N/NC(=S)Nc2ccc(Cl)cc2Cl)s1	-11	i	-5	52*	94*	13	61*
Cc1cc(C(=O)Nn2c(-c3ccc(Br)cc3)nc3ccccc3c2=O)ccc1[N+](=O)[O-]	1	121	1	67*	-2	22	87*
CCn1c(COc2cccc(C)c2C)nnc1SCC(=O)N1CCN(c2ccc(OC)cc2)CC1	-13	488	0	60*	-2	5	43*
COC(=O)C1=C(C)N(C)C(=NCc2ccc3c(c2)OCO3)NC1c1cccc(Cl)c1 (configuration not stated)	·	·	·	·	·	10	·
NC(=O)NN=C1CCC(O)CC1CC(=O)O (configuration not stated)	·	·	·	·	·	3	·
CCCCc1c(-c2ccccc2OC)ncn1Cc1ccc(-c2ccccc2)cc1	·	·	·	78*	42	1	116*
Cc1ccc(C(C)C)c(OCCNC(=O)c2cncc(Br)c2)c1	7	337	1	-1	-2	0	·
Nc1nc2c(ncn2[C@@H]2O[C@H](C(=O)N[C@@H](Cc3ccccc3)C(=O)NCC3CCCCC3)[C@@H](O)[C@H]2O)c(=O)[nH]1	·	·	·	·	·	10	·
CN(Cc1ccccc1)C(=O)OCc1cn(Cc2ccccc2)nn1	·	·	·	·	·	-2	·
CCOc1ccc(S(=O)(=O)NCc2ccncc2)cc1	-2	125	1	99*	4	0	85*
S=C(Nc1ccccc1Oc1ccccc1)Nc1cccc(Cl)c1Cl	7	525	-2	78*	-2	8	69*
Cc1ccc(NC(=O)C(C)c2cccc(C(=O)c3ccccc3)c2)cc1O (configuration not stated)	-5	255	-1	96*	-3	7	84*
Cc1ccc2c(c1)[nH]c1c(N3CCN(Cc4ccccc4)CC3)ncnc12	21	192	3	68*	-2	-2	80*
O=[N+]([O-])c1ccc(O)c(C=NN2CCCCC2)c1	·	·	0	1	-2	2	·
CC(C)CN1C(=S)SC(C)(C)C1n1oc(=O)n(-c2ccc(Cl)cc2)c1=O (configuration not stated)	12	248	-6	88*	0	·	95*
O=C(CN1c2ccccc2Sc2ccccc21)NNC(=O)Nc1ccc(Cl)c(Cl)c1	-1	720	-4	52*	15	4	22*
SMILES	B2AR ag	T cell modulator	V-ATPase pH	MPTP block	Exocytosis inh	rCAG RNA binder	MPTP counter	others
COc1ccc(-c2cc(-c3ccccc3)c(C#N)c(SCC(=O)O)n2)cc1	17	323	-2	0	-1	11	·
CCc1nnc(NC(=O)c2ccc(NS(=O)(=O)c3ccccc3)cc2)s1	0	376	1	11	-4	21	·
Cc1ccc(C2(c3noc(CN4CCC(c5ccncc5)CC4)n3)CCCC2)cc1	4	230	2	69*	-6	-7	46*
Cc1cccc(Nc2nc(NCc3ccco3)c3ccccc3n2)c1	39	368	-1	91*	22	18	90*
N#CC1=C(N)NC(SCc2ccc(Br)cc2)=C(C#N)C12CCCCC2	0	241	1	92*	20	12	79*
Cc1cccnc1N(C(=O)Nc1cccc(Cl)c1)C1=NCC(C)(C)S1	1	123	1	52*	4	2	75*
O=C(N/N=C/c1ccccc1Cl)c1[nH]c2ccc(Br)cc2c1-c1ccccc1	26	92	-2	82*	?	2	88*
CN(C)C=Nc1ccc(Cn2cnc3nc4ccc(Cl)cc4cc3c2=O)cc1	·	·	·	·	·	6	·
O=C(Cn1nnc(-c2ccncc2)n1)Nc1ccc(Oc2ccccc2)cc1	·	·	·	·	·	7	·
O=C(Nc1ccc(Nc2ccccc2)cc1)c1ccc(Cl)cc1[N+](=O)[O-]	17	i	-5	7	-1	12	·
CCN1CCN(CCNC(=O)c2ccc3c(c2)N(Cc2ccc(F)cc2)C(=O)/C(=C/c2ccccc2)S3)CC1	-589	323	1	-3	39	3	·
COC(=O)c1cc(NC(=O)Cc2ccc(OC)c(OC)c2)cc(C(=O)OC)c1	-1	256	-4	-1	-1	4	·
CCN(CC)CCOc1ccc(/C(=C(\Cl)c2ccccc2)c2ccccc2)cc1	60*	247	7	104*	5	3	-13
COc1ccc(NC(=O)Nc2nnc(-c3cccs3)s2)cc1	3	230	-3	69*	-1	33	69*
Cc1cccc(OC(=O)NCCOC(=O)N(O)c2ccc(Cl)cc2)c1	6	168	-10	91*	0	-2	81*
CCN(Cc1ccccc1)S(=O)(=O)c1c(C)n(C)c(=O)n(C)c1=O	-2	234	0	-4	16	-4	·
Cc1cccc(NC(=O)Nc2c(-c3ccc(C(F)(F)F)cc3)nc3ncccn23)c1	·	·	·	·	·	9	·
O=C(NNc1nc2ccccc2s1)Nc1ccc(Cl)c(Cl)c1	2	257	1	74*	5	13	75*
CCOC(=O)[C@]12CCCCC/C=C\1N(Cc1ccc(OC)cc1)C(=O)[C@H]2CC(=O)NCc1ccc(OC)c(OC)c1	·	·	·	·	·	4	·
